Source: PubChem (several laboratories)
Compounds with a hit are over-represented: about 2.6% of the library has one in this group of screens.
Exocytosis inh: LAMP-1 surface exposure blockers, TALL-104 cells – cell-based, flow cytometry, MLPCN library, primary screen; TALL-104 LAMP-1 surface exposure; cells stimulated with thapsigargin and PMA; inhibition, % at 10 µM; actives 0.66% (n = 360,000); AID 651702, 2012;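 active means inhibition above about 55%, limit read from the data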
MC4R antagonist: MC4R antagonists of cAMP signaling, primary screen, cell-based, TR-FRET, antagonist arm of biased-ligand search; Melanocortin receptor 4 (Homo sapiens), P32245; MC4R-expressing cells, MTII-stimulated cAMP, LANCE TR-FRET; inhibition, % at 6.5 µM; actives 0.48% (n = 360,000); AID 540295, 2011;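 active means inhibition above its plate's cutoff, the mean of tested wells on that plate plus 3 SD, cut at about 29% in these data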;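 further: 0% = Melanotan II alone and 100% = Melanotan II plus saturating MCL0020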
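Material – human MC4R-expressing U2OS cells · Repeats – no replicates · Detection – TR-FRET with Eu-cAMP and labeled anti-cAMP, 671 nm · Times – compound 30 min, challenge 1 h, detection 1 h · Compound – single nominal compound dose of 6.5 µM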
ABCB6 inh MLPCN: ABCB6 transporter inhibitors, primary screen, K562-ABCB6 cells, flow cytometry, MLPCN library; K562-ABCB6 porphyrin accumulation, 1 h; active compounds read low; fluorescence ratio to DMSO, % at 10 µM; actives 0.19% (n = 360,000);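 active means fluorescence ratio to DMSO below 75%, the collection mean minus 3 SD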;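 further: signal is porphyrin accumulated inside mitochondria; 100% equals median channel fluorescence of DMSO control wells; lower ratio means ABCB6 inhibition with less porphyrin fluorescence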
Target sequence (Q9NP58 whole entry, looked up): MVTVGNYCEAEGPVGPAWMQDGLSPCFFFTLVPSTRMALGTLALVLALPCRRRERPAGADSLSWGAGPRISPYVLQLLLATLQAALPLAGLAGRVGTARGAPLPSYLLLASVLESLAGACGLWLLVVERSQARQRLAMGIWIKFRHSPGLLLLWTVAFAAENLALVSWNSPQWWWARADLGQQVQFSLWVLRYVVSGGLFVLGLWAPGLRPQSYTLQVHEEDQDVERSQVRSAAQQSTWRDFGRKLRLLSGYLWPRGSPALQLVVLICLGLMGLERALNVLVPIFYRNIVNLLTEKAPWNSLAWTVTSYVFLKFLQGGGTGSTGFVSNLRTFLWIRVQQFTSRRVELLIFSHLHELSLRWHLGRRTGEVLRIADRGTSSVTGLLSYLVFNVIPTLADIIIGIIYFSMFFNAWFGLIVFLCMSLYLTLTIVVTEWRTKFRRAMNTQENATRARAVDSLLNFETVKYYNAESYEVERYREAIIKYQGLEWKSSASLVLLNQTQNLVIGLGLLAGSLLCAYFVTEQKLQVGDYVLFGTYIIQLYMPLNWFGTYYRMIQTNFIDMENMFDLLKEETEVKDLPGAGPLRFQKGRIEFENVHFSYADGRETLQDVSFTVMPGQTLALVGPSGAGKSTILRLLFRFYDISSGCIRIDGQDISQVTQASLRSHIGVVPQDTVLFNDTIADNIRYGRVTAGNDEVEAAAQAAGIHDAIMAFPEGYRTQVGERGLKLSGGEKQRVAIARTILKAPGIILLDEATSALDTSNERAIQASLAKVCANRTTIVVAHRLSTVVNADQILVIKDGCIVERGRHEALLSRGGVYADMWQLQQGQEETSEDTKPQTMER
hiPSC survival: enhancers of single-cell hiPSC survival, primary screen, ATPlite luminescence | survival enhancement, % at 20 µM | AID 602274, 2012 | 100% = ROCK inhibitor wells, 0% = DMSO | actives 0.044% (n = 360,000); in the data active means survival enhancement above about 18%;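 further: cells exposed to compounds for 16 hours before the ATP read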
TbMetRS inhib: T. brucei MetRS inhibitors, primary screen, biochemical, luminescence; inhibition, % at 11.9 µM; purified T. brucei MetRS, ATP depletion, Kinase-Glo luminescence; actives 0.4% (n = 360,000); AID 624268, 2012; methionyl-tRNA synthetase (Trypanosoma brucei brucei);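 active means inhibition above a per-plate cutoff of the control wells' mean inhibition plus 3 SD, cut at about 5.5% in these data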;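 further: 0% = DMSO wells median and 100% = median of wells with control inhibitor compound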
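Dosing: 11.9 µM compound single dose, 0.9% DMSO; Assay system: purified T. brucei MetRS enzyme; Measured by: Kinase-Glo luciferase luminescence reporting remaining unconsumed ATP; Schedule: 15 min plus 2 h at 25 °C.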
MC4R ag barr: MC4R agonists recruiting beta-arrestin, primary screen, cell-based, luminescence, agonist arm of biased-ligand search. Melanocortin receptor 4 (Homo sapiens), P32245. U2OS MC4R beta-arrestin complementation; percent of melanotan II response, DMSO zero. activation, % at 8.9 µM. actives 0.98% (n = 360,000). AID 540308, 2011;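 active means activation above a per-plate cutoff, the mean activation of sample wells on that plate plus 3 SD, cut at about 8% in these data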
U2OS cAMP counter: nonselective cAMP signaling inhibitors, parental cells, counter-screen for MC4R biased antagonist project, cell-based, TR-FRET, U2OS, forskolin, triplicate | shares compounds with MC4R antagonist | LANCE TR-FRET | inhibition, % at 6.5 µM | actives 26% (n = 1,600);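 active means mean inhibition over triplicates above the low-control well mean plus 3 SD, set per campaign, cut at about 13% in these data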;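 further: signal is single emission at 671 nm which falls as cellular cAMP rises; 0% = forskolin-stimulated wells and 100% = buffer without forskolin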
MC4R cAMP antag: MC4R cAMP antagonists, retest, confirmation, cell-based, TR-FRET; shares compounds with MC4R antagonist; MC4R-expressing cells, MTII-stimulated cAMP; actives 27% (n = 1,600); inhibition, % at 6.5 µM; in the data active means inhibition above about 29%;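 further: 0% = agonist stimulated wells alone and 100% = agonist stimulated wells plus saturating reference antagonist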
* marks the source's active call; other numbers are inactive results; nt = no result shown.

SMILES	Exocytosis inh	MC4R antagonist	ABCB6 inh MLPCN	hiPSC survival	TbMetRS inhib	MC4R ag barr	U2OS cAMP counter	MC4R cAMP antag
COc1ccccc1C(=O)NCCC(=O)NCC(C)(C)N1CCOCC1	11.4	8.6	105.0	-0.6	-0.5	0.3	nt	nt
COc1cccc(CN2C(=O)c3ccccc3S2(=O)=O)c1	-10.4	6.5	96.0	-0.4	-0.6	-0.3	nt	nt
COc1ccc(C(=O)OCC(=O)NC(=O)NCc2ccccc2)cc1[N+](=O)[O-]	3.2	7.8	92.0	-0.2	0.3	0.1	nt	nt
O=C(CCNC(=O)c1ccc([N+](=O)[O-])cc1)Nc1ccc(F)c(F)c1F	1.8	32.2*	98.0	-0.5	0.1	-1.0	1.3	4.4
CSc1nnc(NC(=O)c2nc(S(=O)(=O)Cc3cccc(C)c3)ncc2Cl)s1	6.4	59.1*	106.0	0.0	0.7	-2.6	28.6*	48.0*
CCOc1ccccc1/C=C(\C#N)C(=O)Nc1cccc(C(=O)O)c1	4.6	38.0*	99.0	-0.5	0.9	-0.5	-0.4	-0.1
Cc1cc(C)cc(Nc2c(F)c(F)c(F)c(F)c2C(=O)O)c1	-1.2	-8.9	108.0	1.3	-1.9	2.0	nt	nt
Cc1cc(C)c(S(=O)(=O)N(C)CC(=O)NCc2ccccn2)c(C)c1	0.1	1.5	98.0	nt	0.3	0.1	nt	nt
COc1ccc(/C=N/NC(=O)CNS(=O)(=O)c2ccc(C)cc2)cc1	-1.6	2.2	96.0	-0.3	-0.8	-1.9	nt	nt
O=C(Nc1ccc(-c2nc3ncccc3o2)cc1)c1ccco1	3.4	1.0	96.0	1.8	-1.2	2.2	nt	nt
O=S(=O)(NN1CCOCC1)c1ccc(Cl)s1	1.1	-8.4	100.0	-1.0	-2.1	1.7	nt	nt
O=Cc1s/c(=N\S(=O)(=O)c2ccccc2)n(CCCCl)c1Cl	-1.8	45.9*	117.0	7.9	-0.4	-4.7	10.7	19.0
Cc1cc(C)c(OCC(=O)N(Cc2ccccc2)C2CCS(=O)(=O)C2)c(C)c1 (stereo unspecified)	1.4	1.5	84.0	-0.4	0.1	-2.9	nt	nt
CCOC(=O)c1sc(=S)[nH]c1C	8.2	42.6*	314.0	0.3	0.4	-2.9	9.6	31.0*
Cc1cc(=O)oc2cc(OCC(=O)Nc3ccccc3C(N)=O)c(Cl)cc12	-0.6	19.9	98.0	-0.7	-0.1	-1.5	nt	nt
Cc1cc(-c2ccc(Br)s2)nc(-n2cccc2)n1	9.7	40.8*	109.0	5.2	0.0	-0.5	10.4	-8.1
CCCCn1c(NC(=O)CC)c(C#N)c2nc3ccccc3nc21	4.9	-0.4	107.0	5.0	-1.1	0.8	nt	nt
COc1ccc(Cl)cc1NC(=O)CCc1ccccc1	1.8	-4.8	95.0	0.3	-0.7	-1.1	nt	nt
CNC(=O)NC(=O)C(C)OC(=O)c1c2c(nc3ccccc13)/C(=C/c1cccs1)CC2 (stereo unspecified)	31.9	30.4*	91.0	-0.9	0.3	8.2	4.4	16.6
CCCCN(C(=O)c1ccccc1Br)C(c1ccc(OC)cc1)c1nc2ccccc2[nH]1 (stereo unspecified)	-0.2	nt	96.0	-1.1	-0.6	nt	nt	nt
CCCn1cc(NC(=O)c2cc(-c3ccccc3)on2)cn1	-0.4	0.9	98.0	1.7	0.2	2.9	nt	nt
COc1ccc(S(=O)(=O)N2CCN(C(=O)c3ccc(NC(C)=O)cc3)CC2)cc1	-2.1	3.8	105.0	0.1	0.0	-0.2	nt	nt
CC(c1ccco1)N(C(=O)c1ccccc1NS(=O)(=O)c1cc([N+](=O)[O-])ccc1Cl)c1ccccn1 (stereo unspecified)	-0.3	1.9	101.0	11.0	-0.1	-1.7	nt	nt
CCCCCCCN1CCC(=O)N([C@H](CO)Cc2ccccc2)CC1	3.6	11.3	105.0	-0.1	-0.3	-0.5	nt	nt
Cc1ccc2nc(NC(=O)CSc3nncc(=O)n3N)sc2c1	-2.9	3.9	97.0	0.9	-2.0	0.1	nt	nt
SMILES	Exocytosis inh	MC4R antagonist	ABCB6 inh MLPCN	hiPSC survival	TbMetRS inhib	MC4R ag barr	U2OS cAMP counter	MC4R cAMP antag
CC1CCC2(CC1)NC(=O)N(CC(=O)NC(=O)Nc1ccc3c(c1)OCCO3)C2=O (stereo unspecified)	-8.5	29.5*	109.0	-0.3	-0.1	3.4	-2.9	-12.4
CN(C(=O)COC(=O)c1nc(Cl)c(Cl)c(Cl)c1Cl)C1CCS(=O)(=O)C1 (stereo unspecified)	-2.8	43.2*	105.0	41.8*	-0.6	-1.8	14.8*	37.7*
COc1cccc(NS(=O)(=O)c2ccc3[nH]cc(C(=O)NCCC(C)C)c(=O)c3c2)c1	4.4	28.6*	94.0	4.4	1.1	0.7	2.4	-3.4
CCc1ccc(OCC(=O)NC(NC(=S)Nc2ccccc2OC)C(Cl)(Cl)Cl)cc1 (stereo unspecified)	-1.8	38.3*	96.0	-1.7	0.6	3.9	1.2	27.1
O=C(NCc1ccccc1)c1nc(S(=O)(=O)Cc2ccccc2)ncc1Cl	43.5	47.9*	102.0	0.0	-0.1	-3.5	33.8*	59.9*
O=C(COC(=O)CNS(=O)(=O)c1c(Cl)cccc1Cl)Nc1ccccc1Sc1ccccc1	1.5	32.1*	99.0	0.5	0.1	0.1	18.4*	37.2*
COC(=O)c1cc(S(=O)(=O)n2nc(C)c(Br)c2C)c(Cl)cc1Cl	0.5	30.2*	99.0	-4.3	-0.2	-2.3	6.0	20.3
Cc1ccc(Cn2ncc(Cl)c(Cl)c2=O)cc1	1.2	49.4*	100.0	6.3	0.5	-2.4	33.2*	50.2*
CN(CCCC1CCCC1)C(=O)c1cc(COc2c(F)cccc2F)on1	8.2	-2.4	100.0	-0.1	-0.3	-0.9	nt	nt
O=[N+]([O-])c1cc(S(=O)(=O)Oc2ccccc2)ccc1Cl	80.2*	30.1*	99.0	-1.5	0.0	-2.6	34.6*	17.3
